# Bioassay records as filed in PubChem BioAssay.
# TNAP inh hi DEA: TNAP (human) inhibition, high acceptor. 200,000 compounds, 0.03% hits. AID 1135. purified TNAP, CDP-star luminescence, 1 M DEA. inhibition, % at 20 µM. P05186;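 active = over 50% inhibition of tissue-nonspecific alkaline phosphatase at 20 µM in the single-dose screen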
# Target sequence (P05186 whole entry, looked up): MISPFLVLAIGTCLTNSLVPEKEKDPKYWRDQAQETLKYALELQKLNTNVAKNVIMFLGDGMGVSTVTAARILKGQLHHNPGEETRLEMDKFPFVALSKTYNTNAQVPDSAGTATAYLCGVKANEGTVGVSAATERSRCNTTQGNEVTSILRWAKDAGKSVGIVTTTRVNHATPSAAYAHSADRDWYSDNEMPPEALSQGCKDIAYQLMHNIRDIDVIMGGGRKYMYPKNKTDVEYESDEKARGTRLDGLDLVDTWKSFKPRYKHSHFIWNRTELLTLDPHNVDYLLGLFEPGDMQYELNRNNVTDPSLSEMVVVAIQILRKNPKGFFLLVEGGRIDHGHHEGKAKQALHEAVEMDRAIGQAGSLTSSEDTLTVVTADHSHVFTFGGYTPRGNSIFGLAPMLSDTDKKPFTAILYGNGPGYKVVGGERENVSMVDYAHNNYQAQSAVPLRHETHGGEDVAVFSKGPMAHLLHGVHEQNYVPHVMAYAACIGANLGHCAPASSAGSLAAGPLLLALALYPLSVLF
# TNAP act hiacc: activators of human TNAP at high phosphate acceptor concentration; P05186; purified TNAP, CDP-star luminescence, 1 M DEA, 30 min; active compounds read high; 0 = EDTA background, 1 = DMSO-only activity; activation factor at 20 µM; 200,000 tested, under 10 active; AID 1136;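 active = activation factor at least 2 at 20 µM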
#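 system = human TNAP | amount = enzyme diluted 1/800 final | reagent = 100 µM CDP-star substrate | signal = luminescent substrate turnover signal | dosing = one dose, 20 µM | benchmarks = EDTA negative control, DMSO positive control | measure = activation factor | timing = 30 min reaction, room temperature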
# PTEN del growth: growth suppressors of cells with PTEN tumor suppressor deletion | HCT116 PTEN-null viability, CellTiter-Glo, 60 h; active compounds read low | 140,000 compounds, 1.2% hits | viability, % at 10 µM;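 active = viability at or below a set limit, 4 SD under the median of all tested compounds, cut at about 3.7% in these data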;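 note: PTEN knockout HCT116 line with beta catenin targeted HCT116 as companion control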
# Lmaj promast: Leishmania major promastigote growth inhibition | inhibition, % at 10 µM | Leishmania major promastigotes, resazurin fluorescence viability | 200,000 compounds, 9% hits; in the data active = inhibition above about 50%;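 note: promastigotes grown with compound for 44 hours at 28 °C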
# TNAP inh noacc: blocks human TNAP activity with no phosphate acceptor present | inhibition, % at 20 µM | purified TNAP, CDP-star luminescence, 30 min | P05186 | 200,000 compounds, 0.26% hits;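 active = tissue-nonspecific alkaline phosphatase inhibition above about 50% at 20 µM in the single-dose screen, limit read from the data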
# HCT116 bCat-KO: beta-catenin-lacking colon tumor cell growth suppression; HCT116 beta-catenin knockout viability, CellTiter-Glo, 60 h; active compounds read low; viability, % at 10 µM; 140,000 compounds, 1.5% hits; AID 818;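 active = viability at or under a set limit, the compound median less 4 SD, cut at about 6% in these data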
# A number is an active result; . = inactive; / = no result given. Only some compounds are listed: those with a hit (about 9.6% of all), similar ones and a draw of the others.
SMILES,TNAP inh hi DEA,TNAP act hiacc,PTEN del growth,Lmaj promast,TNAP inh noacc,HCT116 bCat-KO
COc1ccccc1NC(=O)c1ccc(S(=O)(=O)N2CCOCC2)cc1,.,.,.,.,.,.
COc1cc(/C=N/Nc2cccc(C)c2)ccc1OC(=O)c1ccco1,.,.,.,.,.,.
COc1ccc(C(=O)C2CCCN(Cc3sc(N4CCCC4)nc3Cl)C2)c(OC)c1 (centres undefined),.,.,/,99,.,/
O=C1c2ccccc2C(=O)c2c1ncn2-c1ccccc1,.,.,.,55,.,.
CC(C)C(=O)Nc1ccc(S(=O)(=O)Nc2nccc(/C=C/c3ccccc3)n2)cc1,.,.,.,.,.,.
O=C(CSc1ncnc2nc[nH]c12)Nc1nnc(SCc2ccc(Cl)c(Cl)c2)s1,.,.,/,.,.,/
Cc1ccc2cc(C(c3nnnn3C3CCCC3)N(Cc3ccco3)Cc3cccs3)c(=O)[nH]c2c1 (centres undefined),.,.,.,82,.,.
Cc1ccc(OCC(=O)NNc2c3ccccc3nc3ccccc23)cc1,.,.,.,96.8,.,.
COc1ccc(C(=O)NNC(=O)CN2CCN(c3nc(-c4ccccc4)cs3)CC2)cc1,.,.,.,.,.,.
O=C(N/N=C/c1ccc(O)c2ncccc12)c1cccc(Br)c1,.,.,/,100,.,/
COc1cccc(-c2cc(C(=O)Nc3c(C)nn(Cc4ccccc4C)c3C)no2)c1,.,.,.,52,.,.
N=c1c2c(-c3ccccc3)c(-c3ccccc3)n(Cc3ccco3)c2ncn1Cc1ccccc1,.,.,1.9,100,.,1.1
NS(=O)(=O)c1ccc(NCc2cc(Cl)ccc2OCc2ccc(F)cc2)cc1,.,.,.,54,.,.
CC(C)(C)NC(=O)CN(c1cccc([N+](=O)[O-])c1)S(=O)(=O)c1ccccc1,.,.,/,.,.,/
CC(C)CNC(=O)C1CCN(c2ccc(S(=O)(=O)N3CCOCC3)cc2)CC1,.,.,.,.,.,.
CCC(=O)Nc1nnc(-c2ccccn2)o1,.,.,.,.,.,.
Cc1ccc(N(CC(=O)NCCc2ccc(F)cc2)S(=O)(=O)c2ccc(Cl)c([N+](=O)[O-])c2)c(C)c1,.,.,1.4,53.5,.,1.5
CN1CCN(NC(=O)CC(C)(C)C)CC1,.,.,/,.,.,/
O=C(O)c1ccc(C(=O)c2ccc3c(c2)C(=O)N(CC2CCCO2)C3=O)cc1 (centres undefined),.,.,/,.,.,/
CC1CN(c2nc(-c3ccc(Br)cc3)nnc2-c2ccccc2)CC(C)N1 (centres undefined),.,.,1.0,90,.,0.9
CC(O)CNCCNCc1cccs1 (centres undefined),.,.,/,.,.,/
CCN1C(=C2C(=O)c3ccccc3C2=O)C=Cc2ccccc21,.,.,.,.,.,.
Cc1c(Cl)cccc1NC(=S)NC1CC1,.,.,.,82,.,.
O=C(c1ccc(S(=O)(=O)c2ccccc2Cl)c([N+](=O)[O-])c1)N1CCCCCC1,.,.,.,98,.,.
Cc1ccc(NC(=O)N(Cc2cccnc2)Cc2ccco2)cc1C,.,.,.,92,.,.
SMILES,TNAP inh hi DEA,TNAP act hiacc,PTEN del growth,Lmaj promast,TNAP inh noacc,HCT116 bCat-KO
CCN(CC)CCN(Cc1cc2ccc(C)cc2[nH]c1=O)C(=O)NC1CCCCC1,.,.,/,.,.,/
COc1ccc(/C=C2\CN(Cc3ccccc3)C/C(=C\c3ccc(OC)cc3)C2=O)cc1,.,.,1.6,100,.,1.7
COc1cc(C2NC(=O)CS2)cc(OC)c1OC (centres undefined),.,.,.,86,.,.
O=C(N/N=C/c1ccc[nH]1)c1ccccc1OCc1ccccc1Cl,.,.,/,.,.,/
Cc1nonc1C1CCCN1Cc1cn[nH]c1-c1ccc(-c2ccccc2)cc1 (centres undefined),.,.,/,.,.,/
C#CC(C)(CC)NC(=O)Cn1nnc(-c2cccc(C(F)(F)F)c2)n1 (centres undefined),.,.,/,.,.,/
COc1ccc(C2CC(c3ccccc3)=NN2C(=O)COC(=O)c2nc3nc(C)cc(C)n3n2)cc1 (centres undefined),.,.,/,.,.,/
COc1ccc(NC(=S)NC(NC(=O)c2cccc(Cl)c2)C(Cl)(Cl)Cl)c([N+](=O)[O-])c1 (centres undefined),.,.,.,94,.,.
CCOc1ccc(NCc2nnc(SCC(=O)Nc3nc(-c4ccccc4)cs3)n2-c2ccccc2)cc1,.,.,1.0,95,.,1.3
C=CCN1C(=O)/C(=N/n2cnnc2)c2ccccc21,.,.,.,.,.,.
CC1(NC(=O)C2CCCCC2)CCS(=O)(=O)C1 (centres undefined),.,.,/,.,.,/
